Results published in ChEMBL document CHEMBL4033653, “Effect of 1,2,3-triazole salts, non-classical bioisosteres of miltefosine, on Leishmania amazonensis” (Bioorg Med Chem, 2017).
Calls of active or inactive are those of the source. The calls are words filed in the database; no cut-off is given here.

How the values were obtained:
Leishmania amazonensis [1] = test: Antileishmanial activity against Leishmania amazonensis IFLA/BR/1967/PH8 promastigotes after 72 hrs by MTT assay; type: functional
Peritoneal macrophage = test: (§1) Cytotoxicity against mouse peritoneal macrophages after 72 hrs by MTT assay; type: cell-based; details: peritoneal macrophage, 72 h
Leishmania amazonensis [2] = test: Induction of morphological changes in Leishmania amazonensis IFLA/BR/1967/PH8 promastigotes assessed as parasite size reduction at 2.5 to 20 uM after 24 hrs by Giemsa staining-based microscopic analysis; type: functional
In short: (§2)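 Exponential-phase promastigotes (1x10^7 cells/mL) treated 24 h at 25 °C; harvested, resuspended in PBS, smeared, ethanol-fixed, Giemsa-stained and examined by light microscopy.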

Leishmania amazonensis [3] = test: Induction of plasma membrane permeability in Leishmania amazonensis IFLA/BR/1967/PH8 promastigotes form assessed as increase in fluorescence intensity at 2.5 to 10 uM after 24 hrs by PI staining-based spectrofluorometric analysis; type: functional
In short: (§3)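 Exponential WT promastigotes (1x10^7 cells/mL) treated 24 h at 25 °C; washed, PI 1.0 µg/mL 15 min dark at room temperature; fluorescence 540/600 nm as % increase over untreated; heat-killed cells (65 °C, 10 min) as positive control; three independent experiments.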

Leishmania amazonensis [4] = test: Induction of morphological changes in Leishmania amazonensis IFLA/BR/1967/PH8 promastigotes assessed as rounded cell body at 2.5 to 20 uM after 24 hrs by Giemsa staining-based microscopic analysis; type: functional; in short: as §2
Leishmania amazonensis [5] = test: Induction of morphological changes in Leishmania amazonensis IFLA/BR/1967/PH8 promastigotes assessed as altered parasite shape at 2.5 to 20 uM after 24 hrs by Giemsa staining-based microscopic analysis; type: functional; in short: as §2
Leishmania amazonensis [6] = test: Induction of lipid inclusions in Leishmania amazonensis IFLA/BR/1967/PH8 promastigotes at 5 uM after 24 hrs by Nile Red satining-based spectrofluorometric analysis; type: functional
In short: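 WT exponential-phase promastigotes (1x10^7 cells/mL) cultured 24 h at 25 °C, stained with Nile Red, fluorescence read spectrofluorometrically versus untreated; three experiments in triplicate.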

Leishmania amazonensis [7] = test: Induction of lipid inclusions in Leishmania amazonensis IFLA/BR/1967/PH8 promastigotes at 2.5 uM after 24 hrs by Nile Red satining-based spectrofluorometric analysis; type: functional
In short: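 WT (PH8) promastigotes at 1x10^7 cells/mL in exponential phase, cultured 24 h at 25 °C with or without 2.5–20.0 µM. Parasites incubated with Nile Red, then fluorescence measured spectrofluorometrically. Reported as arbitrary fluorescence units versus untreated parasites, mean of three experiments run in triplicate.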

Leishmania amazonensis [8] = test: Antileishmanial activity against Leishmania amazonensis IFLA/BR/1967/PH8 promastigotes at 2.5 to 20 uM incubated for 72 hrs followed by compound washout measured after 72 hrs by Neubauer chamber method; type: functional
In short: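 WT promastigotes exposed 72 h at 25 °C and counted; centrifuged, washed twice in PBS, adjusted to 10x10^6 cells/mL in drug-free Warren's medium + 10% serum; after 72 h at 25 °C viable cells counted in Neubauer chamber; three independent experiments in duplicate.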

Leishmania amazonensis [9] = test: Induction of autophagy in Leishmania amazonensis IFLA/BR/1967/PH8 promastigotes at 2.5 to 10 uM after 24 hrs by MDC staining-based fluorometric analysis; type: functional
In short: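 Exponential WT promastigotes (1x10^7 cells/mL) treated 24 h at 25 °C; washed, adjusted to 10x10^6 cells/mL, 100 µM monodansylcadaverine 1 h dark at 25 °C; fluorescence 335/460 nm versus untreated; three independent experiments.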

Leishmania amazonensis [10] = test: Induction of DNA damage in Leishmania amazonensis IFLA/BR/1967/PH8 promastigotes at 5 to 10 uM after 24 hrs by TUNEL assay; type: functional
In short: (§4)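 Exponential-phase WT promastigotes (1x10^7 cells/mL) cultured 24 h at 25 °C; DNA fragmentation detected by TUNEL with DAPI counterstain, fluorescence microscopy at 100X.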

Leishmania amazonensis [11] = test: Induction of plasma membrane permeability in Leishmania amazonensis IFLA/BR/1967/PH8 promastigotes form assessed as increase in fluorescence intensity at 20 uM after 24 hrs by PI staining-based spectrofluorometric analysis; type: functional; in short: as §3
Leishmania amazonensis [12] = test: Induction of apoptosis in Leishmania amazonensis IFLA/BR/1967/PH8 promastigotes assessed as late apoptotic population at 44 uM after 24 hrs by Annexin V-FITC/PI staining based flow cytometric analysis (reference value: 2.62%); type: functional
In short: (§5)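 Exponential-phase WT promastigotes (1x10^7 cells/mL) cultured 24 h at 25 °C; stained annexin V-FITC plus PI, flow cytometry with 10,000 events gated on parasites; quadrant percentages; three independent experiments.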

Leishmania amazonensis [13] = test: Induction of DNA damage in Leishmania amazonensis IFLA/BR/1967/PH8 promastigotes at 22 uM after 24 hrs by TUNEL assay; type: functional; in short: as §4
Leishmania amazonensis [14] = test: Induction of apoptosis in Leishmania amazonensis IFLA/BR/1967/PH8 promastigotes assessed as necrotic population at 44 uM after 24 hrs by Annexin V-FITC/PI staining based flow cytometric analysis (reference value: 0.03%); type: functional; in short: as §5
Leishmania amazonensis [15] = test: Induction of ROS accumulation in Leishmania amazonensis IFLA/BR/1967/PH8 promastigotes at 22 uM after 72 hrs by H2DCFDA staining-based fluorometric analysis relative to control; type: functional
In short: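 WT exponential-phase promastigotes treated at 25 °C; adjusted to 2x10^7 cells in PBS, loaded with H2DCFDA 30 min dark at room temperature; fluorescence 485/528 nm versus untreated; three independent experiments.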

Leishmania amazonensis [16] = test: Antileishmanial activity against Leishmania amazonensis IFLA/BR/1967/PH8 amastigotes transfected with red fluorescent protein infected in murine macrophages after 72 hrs by fluorometric analysis; type: functional; details: IFLA/BR/1967/PH8, 72 h
In short: (§6)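 Infected murine macrophages treated 0.78-100.0 µM for 72 h; fluorescence read at 540/600 nm for RFP parasites (PH8) and 485/528 nm for GFP parasites (Josefa strain); IC50 from three independent experiments in duplicate.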

Leishmania amazonensis [17] = test: Antileishmanial activity against Leishmania amazonensis WHOM/BR/75/Josefa promastigotes transfected with green fluorescent protein after 72 hrs by MTT assay; type: functional
[18] = as §1; type: cell-based, Peritoneal macrophage; details: peritoneal macrophages
Leishmania amazonensis [19] = test: Antileishmanial activity against Leishmania amazonensis IFLA/BR/1967/PH8 amastigotes infected in murine macrophages after 72 hrs by fluorometric analysis; type: functional; details: IFLA/BR/1967/PH8, 72 h
Leishmania amazonensis [20] = test: Antileishmanial activity against Leishmania amazonensis WHOM/BR/75/Josefa amastigotes transfected with green fluorescent protein infected in murine macrophages after 72 hrs by fluorometric analysis; type: functional; in short: as §6
[21] = Selectivity index, ratio of CC50 for mouse peritoneal macrophages to IC50 for Leishmania amazonensis WHOM/BR/75/Josefa amastigotes transfected with green fluorescent protein
In short: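 SI = CC50 for mouse peritoneal macrophages / GFP amastigote IC50. […] IC50: macrophages infected with GFP-expressing Josefa-strain parasites, treated with 0.78–100.0 µM for 72 h; fluorescence read at 485 nm excitation/528 nm emission. Three experiments in duplicate.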

[22] = Selectivity index, ratio of CC50 for mouse peritoneal macrophages to IC50 for Leishmania amazonensis IFLA/BR/1967/PH8 amastigotes
In short: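 SI = CC50 for mouse peritoneal macrophages / amastigote IC50. […] IC50: WT-infected macrophages treated with 0.78–100.0 µM in sterile water; burden scored by counting amastigotes and infected/uninfected cells in at least 200 macrophages. Three experiments in duplicate.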

Leishmania amazonensis [23] = test: Antileishmanial activity against Leishmania amazonensis IFLA/BR/1967/PH8 promastigotes transfected with red fluorescent protein after 72 hrs by MTT assay; type: functional; details: IFLA/BR/1967/PH8, 72 h
Leishmania amazonensis [24] = test: Induction of apoptosis in Leishmania amazonensis IFLA/BR/1967/PH8 promastigotes assessed as early apoptotic population at 44 uM after 24 hrs by Annexin V-FITC/PI staining based flow cytometric analysis (reference value: 5.29%); type: functional; in short: as §5
[25] = Selectivity index, ratio of CC50 for mouse peritoneal macrophages to IC50 for Leishmania amazonensis IFLA/BR/1967/PH8 amastigotes transfected with red fluorescent protein
In short: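 SI = CC50 for mouse peritoneal macrophages / RFP amastigote IC50. […] IC50: macrophages infected with RFP-expressing PH8 parasites, treated with 0.78–100.0 µM for 72 h; fluorescence read at 540 nm excitation/600 nm emission. Three experiments in duplicate.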

[26] = Leishmania amazonensis, IFLA/BR/1967/PH8, 72 h

CCCCCCn1cc(CO)[n+](CCC)n1
IC50 (Leishmania amazonensis [1]; [26]): > 100 µM

CCCCCCCCCCn1cc(CO)[n+](CCC)n1 [listing 1 of 2 here]
IC50 (Leishmania amazonensis [1]): 0.7 µM | CC50 (Peritoneal macrophage): 3.9 µM

CCCCCCCCCCn1cc(CO)[n+](C)n1 [listing 1 of 2 here]
Activity (Leishmania amazonensis [2]): Active | Activity (Leishmania amazonensis [3]): inactive | Activity (Leishmania amazonensis [4]): Active | Activity (Leishmania amazonensis [5]): Active | Activity (Leishmania amazonensis [6]): inactive | Activity (Leishmania amazonensis [7]): inactive | Activity (Leishmania amazonensis [8]): Active | Activity (Leishmania amazonensis [9]): inactive | Activity (Leishmania amazonensis [10]): Active | Activity (Leishmania amazonensis [11]): Active

CCCCCCCCCCn1cc(CO)[n+](C)n1 [listing 2 of 2 here]
IC50 (Leishmania amazonensis [1]): 14.3 µM

CCCCn1cc(CO)[n+](C)n1
IC50 (Leishmania amazonensis [1]; [26]): > 100 µM

CCCCn1cc(CO)[n+](CCC)n1
IC50 (Leishmania amazonensis [1]; [26]): > 100 µM

CCCCCCCCCCn1cc(CO)[n+](CCC)n1 [listing 2 of 2 here]
IC50 (Leishmania amazonensis [1]; [26]): 0.73 µM | CC50 (Peritoneal macrophage): 4.6 µM

CCCCCCn1cc(CO)[n+](C)n1
IC50 (Leishmania amazonensis [1]; [26]): > 100 µM

CCCCCCCCCCCCCCCCOP(=O)([O-])OCC[N+](C)(C)C [MILTEFOSINE]
IC50 (Leishmania amazonensis [1]; [26]): 22 µM | Activity (Leishmania amazonensis [12]): 12.23% | Activity (Leishmania amazonensis [13]): Active | Activity (Leishmania amazonensis [14]): 7.15% | Activity (Leishmania amazonensis [15]): 66.7% | IC50 (Leishmania amazonensis [16]): 12.7 µM | IC50 (Leishmania amazonensis [17]): 13.2 µM | CC50 at 72 h [18]: 144 µM | IC50 (Leishmania amazonensis [19]): 4.2 µM | IC50 (Leishmania amazonensis [20]): 6.6 µM | Ratio CC50/IC50 [21]: 21.7 | Ratio CC50/IC50 [22]: 34.2 | IC50 (Leishmania amazonensis [23]): 18.9 µM | Activity (Leishmania amazonensis [24]): 53.22% | Ratio CC50/IC50 [25]: 11.3
